Laboratory results published in ChEMBL document CHEMBL1148432, “PDE2 inhibition by the PI3 kinase inhibitor LY294002 and analogues” (Bioorg Med Chem Lett, 2004).

target: Phosphodiesterase 3 (Homo sapiens, UniProt Q14432+Q13370); experiment: Inhibition of human platelet phosphodiesterase 3
Outline: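 PDE3 was separated from PDE2 in human platelet lysate by anion-exchange chromatography. It was assayed under conditions optimal for that isozyme, with the AMP product quantified by reverse-phase HPLC.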

| SMILES | IC50 [µM] |
| --- | --- |
| O=c1cc(N2CCOCC2)oc2c(-c3ccccc3)cccc12 [LY-294002] | 100 |

target: T1, cGMP-dependent 3',5'-cyclic phosphodiesterase (Homo sapiens, UniProt O00408); experiment: Inhibitory activity against human platelet phosphodiesterase 2 at 50 uM expressed as percent basal value
T1 sequence (O00408 whole entry): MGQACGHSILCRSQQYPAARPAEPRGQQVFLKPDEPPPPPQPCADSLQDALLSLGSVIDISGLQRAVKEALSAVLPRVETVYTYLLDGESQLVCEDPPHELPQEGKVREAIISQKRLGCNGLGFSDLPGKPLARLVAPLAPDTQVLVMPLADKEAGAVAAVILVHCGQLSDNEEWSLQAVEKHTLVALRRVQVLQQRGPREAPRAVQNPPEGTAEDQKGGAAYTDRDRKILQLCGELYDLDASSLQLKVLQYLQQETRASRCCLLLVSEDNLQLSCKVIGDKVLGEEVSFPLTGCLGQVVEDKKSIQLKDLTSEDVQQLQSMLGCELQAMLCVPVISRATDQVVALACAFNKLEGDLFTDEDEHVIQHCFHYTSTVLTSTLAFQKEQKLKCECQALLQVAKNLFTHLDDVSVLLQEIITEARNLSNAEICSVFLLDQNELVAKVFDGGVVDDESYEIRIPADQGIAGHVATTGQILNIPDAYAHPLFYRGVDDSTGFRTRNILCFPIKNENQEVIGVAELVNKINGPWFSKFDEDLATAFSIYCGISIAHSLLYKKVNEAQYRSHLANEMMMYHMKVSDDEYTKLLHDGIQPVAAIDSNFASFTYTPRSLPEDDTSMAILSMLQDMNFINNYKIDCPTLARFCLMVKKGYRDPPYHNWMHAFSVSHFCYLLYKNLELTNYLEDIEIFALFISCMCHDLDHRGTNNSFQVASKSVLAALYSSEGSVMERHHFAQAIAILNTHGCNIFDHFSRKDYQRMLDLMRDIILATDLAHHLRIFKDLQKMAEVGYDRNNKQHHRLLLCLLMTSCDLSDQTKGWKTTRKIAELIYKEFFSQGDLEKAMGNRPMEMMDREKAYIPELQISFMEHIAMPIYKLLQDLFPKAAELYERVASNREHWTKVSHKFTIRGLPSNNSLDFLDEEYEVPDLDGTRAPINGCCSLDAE
Outline: (§1)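 PDE2 was purified from human platelet lysate by anion-exchange chromatography. The enzyme was premixed in HEPES buffer with cGMP and inhibitor or DMSO for 90 s at 37 °C, then started with cAMP substrate. The reaction was stopped after 5 min by heating at 100 °C for 3 min. AMP was measured by reverse-phase HPLC at 254 nm against standards and expressed as % of DMSO control (mean ± SE, n ≥ 3).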

| SMILES | Remaining activity (% of control) [%] |
| --- | --- |
| Cc1c(OCc2ccccc2)ccc2c(=O)cc(N3CCOCC3)oc12 | 38 |
| Cc1c(-c2ccccc2)ccc2c(=O)cc(N3CCOCC3)oc12 | 31 |
| O=c1cc(N2CCOCC2)oc2c(O)cccc12 | 19 |
| O=c1cc(N2CCOCC2)oc2cc(-c3ccccc3)ccc12 | 9 |
| O=c1cc(N2CCOCC2)oc2c(-c3ccccc3)cccc12 [LY-294002] | 54 |
| O=c1cc(N2CCOCC2)oc2c(OCc3cccnc3)cccc12 | 35 |
| O=c1cc(N2CCOCC2)oc2c(-c3ccc(Oc4ccccc4)cc3)cccc12 | 75 |
| O=c1cc(N2CCOCC2)oc2c(CCc3ccccc3)cccc12 | 43 |
| COc1cccc2c(=O)cc(N3CCOCC3)oc12 | 20 |
| COc1cc(-c2ccccc2Cl)c2oc(N3CCOCC3)cc(=O)c2c1 | 78 |
| O=c1cc(N2CCOCC2)oc2cc(OCc3ccccc3)ccc12 | 12 |
| O=c1cc(N2CCOCC2)oc2cc(C#Cc3ccccc3)ccc12 | 92 |
| COc1cc(-c2ccccc2)c2oc(N3CCOCC3)cc(=O)c2c1 | 75 |
| COc1ccc2oc(N3CCOCC3)cc(=O)c2c1 | 38 |
| O=c1cc(N2CCOCC2)oc2c(-c3ccccc3Cl)cccc12 | 62 |
| O=c1cc(N2CCOCC2)oc2c(OCc3ccccc3)cccc12 | 40 |
| Cc1cc(-c2ccccc2)c2oc(N3CCOCC3)cc(=O)c2c1 | 60 |
| O=c1cc(N2CCOCC2)oc2c(C#Cc3ccccc3)cccc12 | 93 |
| O=c1cc(N2CCOCC2)oc2c(-c3ccccc3C(F)(F)F)cccc12 | 43 |
| O=c1cc(N2CCOCC2)oc2cc(OCc3cccnc3)ccc12 | 22 |
| COc1cc(-c2cccc(Cl)c2)c2oc(N3CCOCC3)cc(=O)c2c1 | 87 |
| CCc1cc(-c2ccccc2)c2oc(N3CCOCC3)cc(=O)c2c1 | 47 |
| Cc1c(OCc2cccnc2)ccc2c(=O)cc(N3CCOCC3)oc12 | 35 |
| O=c1cc(N2CCOCC2)oc2c(-c3ccccc3)cc(O)cc12 | 69 |
| Cc1c(C#Cc2ccccc2)ccc2c(=O)cc(N3CCOCC3)oc12 | 44 |
| COc1ccccc1-c1cccc2c(=O)cc(N3CCOCC3)oc12 | 47 |
| COc1cc(-c2ccc(Cl)cc2)c2oc(N3CCOCC3)cc(=O)c2c1 | 67 |
| O=c1cc(N2CCOCC2)oc2c(-c3ccc(F)cc3)cccc12 | 43 |
| Cc1ccccc1-c1cccc2c(=O)cc(N3CCOCC3)oc12 | 47 |

target: T1, cGMP-dependent 3',5'-cyclic phosphodiesterase; experiment: Inhibition of human platelet phosphodiesterase 2; outline: as §1

| SMILES | IC50 [µM] |
| --- | --- |
| O=c1cc(N2CCOCC2)oc2c(-c3ccccc3)cccc12 [LY-294002] | 40 |
| CCCCCC[C@@H]([C@@H](C)O)n1cnc2c(N)ncnc21 [EHNA] | 5 |
| O=c1cc(N2CCOCC2)oc2c(C#Cc3ccccc3)cccc12 | 6 |
| COc1cc(-c2cccc(Cl)c2)c2oc(N3CCOCC3)cc(=O)c2c1 | 9 |
